Results taken from ChEMBL document CHEMBL1124107, “Antihypertensive thiadiazoles. 1. Synthesis of some 2-aryl-5-hydrazino-1,3,4-thiadiazoles with vasodilator activity” (1988).
The source made the active and inactive calls. The rule behind the calls is not given here.

What was measured:
Rattus norvegicus [1] = experiment: Maximum percentage reduction in mean blood pressure in metacorticoid (DOCA) hypertensive rats at a standard oral dose of 100 mg/kg; assay type: functional
How it was run: (§1)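 DOCA hypertensive rats, n = 3-5. Food removed 18 h before oral dosing; ip injections given to unstarved animals. Blood pressure recorded by pressure transducer under minimal restraint, twice before dosing with drug or isotonic saline vehicle, then at 1, 2, 3, 5 and 22 h. MABP taken as diastolic plus one-third pulse pressure.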

Rattus norvegicus [2] = experiment: Increase in diastolic blood pressure for 0.1 ug/kg intravenous dosing of noradrenaline in pithed rats; assay type: functional, Artery
How it was run: (§2)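 Male rats (200-300 g) pretreated ip with drug or isotonic saline, groups of five, 1 or 2 h before pithing. Halothane anesthesia, tracheal cannulation, CNS destroyed via left orbit and spinal cord, artificial respiration with room air at 50 strokes/min. Pressor responses to iv noradrenaline (0.1-1.0 ug/kg), iv angiotensin (0.03-0.3 ug/kg), or whole sympathetic outflow stimulation.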

Rattus norvegicus [3] = experiment: Increase in diastolic blood pressure for 0.3 ug/kg intravenous dosing of angiotensin in pithed rats; assay type: functional, Artery; how it was run: as §2
Rattus norvegicus [4] = experiment: Increase in diastolic blood pressure for 0.3 ug/kg intravenous dosing of noradrenaline in pithed rats; assay type: functional, Artery; how it was run: as §2
Rattus norvegicus [5] = species: Rattus norvegicus; experiment: Increase in diastolic blood pressure for 1 Htz electrical stimulation in the pithed rats; assay type: functional, Artery; how it was run: as §2
Rattus norvegicus [6] = experiment: Increase in diastolic blood pressure for 1.0 ug/kg intravenous dosing of noradrenaline in pithed rats; assay type: functional, Artery; how it was run: as §2
Rattus norvegicus [7] = species: Rattus norvegicus; experiment: Increase in diastolic blood pressure for 3 Htz electrical stimulation in the pithed rats; assay type: functional, Artery; how it was run: as §2
Rattus norvegicus [8] = species: Rattus norvegicus; experiment: Increase in diastolic blood pressure for 6 Htz electrical stimulation in the pithed rats; assay type: functional, Artery; how it was run: as §2
Rattus norvegicus [9] = experiment: Increase in diastolic blood pressure for 0.03 ug/kg intravenous dosing of angiotensin in pithed rats; assay type: functional, Artery; how it was run: as §2
Rattus norvegicus [10] = experiment: Increase in diastolic blood pressure for 0.1 ug/kg intravenous dosing of angiotensin in pithed rats; assay type: functional, Artery; how it was run: as §2
Rattus norvegicus [11] = experiment: Maximum percentage reduction in mean blood pressure and heart rate in metacorticoid (DOCA) hypertensive rats at a standard oral dose of 100 mg/kg
Rattus norvegicus [12] = experiment: Maximum percentage reduction in mean blood pressure in metacorticoid (DOCA) hypertensive rats at a standard oral dose of 50 mg/kg; assay type: functional; how it was run: as §1
Rattus norvegicus [13] = experiment: Increase in diastolic blood pressure at 0.03 ug/kg intravenous dosing of angiotensin in pithed rats; assay type: functional, Artery; how it was run: as §2
Rattus norvegicus [14] = experiment: Increase in diastolic blood pressure at 0.1 ug/kg intravenous dosing of angiotensin in pithed rats; assay type: functional, Artery; how it was run: as §2
Rattus norvegicus [15] = experiment: Increase in diastolic blood pressure at 0.1 ug/kg intravenous dosing of noradrenaline in pithed rats; assay type: functional, Artery; how it was run: as §2
Rattus norvegicus [16] = experiment: Increase in diastolic blood pressure at 0.3 ug/kg intravenous dosing of angiotensin in pithed rats; assay type: functional, Artery; how it was run: as §2
Rattus norvegicus [17] = experiment: Increase in diastolic blood pressure at 0.3 ug/kg intravenous dosing of noradrenaline in pithed rats; assay type: functional, Artery; how it was run: as §2
Rattus norvegicus [18] = species: Rattus norvegicus; experiment: Increase in diastolic blood pressure at 1 Htz electrical stimulation in the pithed rats; assay type: functional, Artery; how it was run: as §2
Rattus norvegicus [19] = species: Rattus norvegicus; experiment: Increase in diastolic blood pressure at 3 Htz electrical stimulation in the pithed rats; assay type: functional, Artery; how it was run: as §2
Rattus norvegicus [20] = species: Rattus norvegicus; experiment: Increase in diastolic blood pressure at 6 Htz electrical stimulation in the pithed rats; assay type: functional, Artery; how it was run: as §2
Rattus norvegicus [21] = experiment: Maximum percentage reduction in mean blood pressure in metacorticoid (DOCA) hypertensive rats at a standard oral dose of 25 mg/kg; assay type: functional; how it was run: as §1
Rattus norvegicus [22] = experiment: Increase in diastolic blood pressure at 1.0 ug/kg intravenous dosing of noradrenaline in pithed rats; assay type: functional, Artery; how it was run: as §2
Rattus norvegicus [23] = experiment: Maximum percentage reduction in mean blood pressure in metacorticoid (DOCA) hypertensive rats at standard intraperitoneal dose of 100 mg/kg; assay type: functional; details: route oral, in the assay text read “oral” for “intraperitoneal”; how it was run: as §1
Rattus norvegicus [24] = experiment: Maximum percentage reduction in mean blood pressure and heart rate in metacorticoid (DOCA) hypertensive rats at a standard intraperitoneal dose of 100 mg/kg; assay type: functional; details: route oral, in the assay text read “oral” for “intraperitoneal”; how it was run: as §1
Rattus norvegicus [25] = experiment: Maximum percentage reduction in mean blood pressure and heart rate in metacorticoid (DOCA) hypertensive rats at a standard oral dose of 100 mg/kg; IA = Inactive, Maximum percentage fall in MABP <10%; assay type: functional, organism-based; set-up: dose 100 mg/kg; how it was run: as §1
Rattus norvegicus [26] = experiment: Maximum percentage reduction in mean blood pressure and heart rate in metacorticoid (DOCA) hypertensive rats at a standard oral dose of 25 mg/kg; assay type: functional; how it was run: as §1
Rattus norvegicus [27] = experiment: Maximum percentage reduction in mean blood pressure and heart rate in metacorticoid (DOCA) hypertensive rats at a standard oral dose of 50 mg/kg; assay type: functional; how it was run: as §1

NNc1nnc(-c2c(Cl)cccc2Cl)s1
Reduction (Rattus norvegicus [1]): 50%

NNc1nncc2ccccc12 [HYDRALAZINE]
Increase in blood pressure (Rattus norvegicus [2]): 8 mmHg
Increase in blood pressure (Rattus norvegicus [3]): 38 mmHg
Increase in blood pressure (Rattus norvegicus [4]): 15 mmHg
Increase in blood pressure (Rattus norvegicus [5]): 28 mmHg
Increase in blood pressure (Rattus norvegicus [6]): 28 mmHg
Increase in blood pressure (Rattus norvegicus [7]): 42 mmHg
Increase in blood pressure (Rattus norvegicus [8]): 54 mmHg
Increase in blood pressure (Rattus norvegicus [9]): 8 mmHg
Increase in blood pressure (Rattus norvegicus [10]): 21 mmHg

Nc1cc(N2CCCCC2)nc(N)[n+]1[O-] [MINOXIDIL]
Increase in blood pressure (Rattus norvegicus [2]): 10 mmHg
Increase in blood pressure (Rattus norvegicus [3]): 25 mmHg
Increase in blood pressure (Rattus norvegicus [4]): 25 mmHg
Increase in blood pressure (Rattus norvegicus [5]): 9 mmHg
Increase in blood pressure (Rattus norvegicus [6]): 45 mmHg
Increase in blood pressure (Rattus norvegicus [7]): 25 mmHg
Increase in blood pressure (Rattus norvegicus [8]): 31 mmHg
Increase in blood pressure (Rattus norvegicus [9]): 6 mmHg
Increase in blood pressure (Rattus norvegicus [10]): 13 mmHg
Reduction (Rattus norvegicus [11]): 42%

Cl.NNc1nnc(-c2ccccc2-c2ccccc2)s1
Reduction (Rattus norvegicus [1]): 18%

Cl.NNc1nnc(-c2ccc(C(F)(F)F)cc2)s1
Reduction (Rattus norvegicus [1]): 21%

Cl.NNc1nnc(-c2ccccc2Br)s1
Reduction (Rattus norvegicus [1]): 48%

Cc1cc(C)cc(-c2nnc(NN)s2)c1.Cl
Reduction (Rattus norvegicus [1]): 18%

Cc1ccc(C)c(-c2nnc(NN)s2)c1.Cl
Reduction (Rattus norvegicus [1]): 50%

Cc1ccc(F)cc1-c1nnc(NN)s1.Cl
Reduction (Rattus norvegicus [1]): 63%

NNc1nnc(-c2ccco2)s1
Reduction (Rattus norvegicus [1]): 39%

CSc1ccccc1-c1nnc(NN)s1.Cl
Reduction (Rattus norvegicus [1]): 41%

Cl.NNc1nnc(-c2ccccc2I)s1
Reduction (Rattus norvegicus [1]): 58%
Reduction (Rattus norvegicus [12]): 24%

Cc1cccc(-c2nnc(NN)s2)c1C.Cl
Reduction (Rattus norvegicus [1]): 50%

CC(C)(C)c1ccccc1-c1nnc(NN)s1
Reduction (Rattus norvegicus [1]): 58%

Cc1ccsc1-c1nnc(NN)s1.Cl
Reduction (Rattus norvegicus [1]): 48%

Cl.NNc1nnc(-c2ccccn2)s1
Reduction (Rattus norvegicus [1]): 21%

C[S+]([O-])c1ccccc1-c1nnc(NN)s1.Cl (stereo not given)
Increase in blood pressure (Rattus norvegicus [13]): 4 mmHg
Increase in blood pressure (Rattus norvegicus [14]): 11 mmHg
Increase in blood pressure (Rattus norvegicus [15]): 6 mmHg
Increase in blood pressure (Rattus norvegicus [16]): 29 mmHg
Increase in blood pressure (Rattus norvegicus [17]): 10 mmHg
Increase in blood pressure (Rattus norvegicus [18]): 19 mmHg
Increase in blood pressure (Rattus norvegicus [19]): 34 mmHg
Increase in blood pressure (Rattus norvegicus [20]): 47 mmHg
Reduction (Rattus norvegicus [21]): 31%
Reduction (Rattus norvegicus [12]): 45%
Increase in blood pressure (Rattus norvegicus [22]): 21 mmHg

Cl.NNc1nnc(-c2ccccc2[N+](=O)[O-])s1
Reduction (Rattus norvegicus [1]): 26%

COc1ccc(Cl)c(OC)c1-c1nnc(NN)s1.Cl
Reduction (Rattus norvegicus [1]): 53%

Cc1ccc(-c2nnc(NN)s2)cc1.Cl
Reduction (Rattus norvegicus [1]): 28%

CCC[S+]([O-])c1ccccc1-c1nnc(NN)s1.Cl (stereo not given)
Reduction (Rattus norvegicus [1]): 48%

Cl.NNc1nnc(-c2ccsc2)s1
Reduction (Rattus norvegicus [1]): 33%

COc1cccc(-c2nnc(NN)s2)c1.Cl
Reduction (Rattus norvegicus [1]): 18%

Cl.NNc1nnc(-c2ccccc2C(F)(F)F)s1
Reduction (Rattus norvegicus [1]): 49%
Reduction (Rattus norvegicus [12]): 33%

COc1cc2nc(N3CCN(C(=O)c4ccco4)CC3)nc(N)c2cc1OC [PRAZOSIN]
Increase in blood pressure (Rattus norvegicus [2]): 23 mmHg
Increase in blood pressure (Rattus norvegicus [3]): 67 mmHg
Increase in blood pressure (Rattus norvegicus [4]): 32 mmHg
Increase in blood pressure (Rattus norvegicus [5]): 18 mmHg
Increase in blood pressure (Rattus norvegicus [6]): 49 mmHg
Increase in blood pressure (Rattus norvegicus [7]): 26 mmHg
Increase in blood pressure (Rattus norvegicus [8]): 31 mmHg
Increase in blood pressure (Rattus norvegicus [9]): 30 mmHg
Increase in blood pressure (Rattus norvegicus [10]): 45 mmHg

Cl.NNc1nnc(-c2cccc3ccccc23)s1
Reduction (Rattus norvegicus [1]): 26%

Cc1cccc(-c2nnc(NN)s2)c1.Cl
Reduction (Rattus norvegicus [1]): 29%

Cl.NNc1nnc(-c2ccccc2Cl)s1
Reduction (Rattus norvegicus [1]): 21%

Cl.NNc1nnc(-c2ccc(Cl)cc2)s1
Reduction (Rattus norvegicus [23]): 28%

Cc1cc(F)ccc1-c1nnc(NN)s1.Cl
Reduction (Rattus norvegicus [1]): 58%

COc1ccc(-c2nnc(NN)s2)cc1OC.Cl
Reduction (Rattus norvegicus [24]): 24%

Cl.NNc1nnc(-c2ccc(Cl)c(Cl)c2)s1
Reduction (Rattus norvegicus [1]): 17%

CCCCCCOc1ccccc1-c1nnc(NN)s1
Reduction (Rattus norvegicus [25]): inactive

Cc1ccc(-c2nnc(NN)s2)cc1C.Cl
Reduction (Rattus norvegicus [1]): 22%

CCc1ccccc1-c1nnc(NN)s1.Cl
Increase in blood pressure (Rattus norvegicus [13]): 2 mmHg
Increase in blood pressure (Rattus norvegicus [14]): 6 mmHg
Increase in blood pressure (Rattus norvegicus [15]): 8 mmHg
Increase in blood pressure (Rattus norvegicus [16]): 25 mmHg
Increase in blood pressure (Rattus norvegicus [17]): 14 mmHg
Increase in blood pressure (Rattus norvegicus [18]): 14 mmHg
Increase in blood pressure (Rattus norvegicus [19]): 25 mmHg
Increase in blood pressure (Rattus norvegicus [20]): 32 mmHg
Reduction (Rattus norvegicus [21]): 42%
Reduction (Rattus norvegicus [12]): 54%
Increase in blood pressure (Rattus norvegicus [22]): 22 mmHg

Cl.NNc1nnc(-c2ccccc2)s1
Reduction (Rattus norvegicus [1]): 42%

Cc1ccc(-c2nnc(NN)s2)c(C)c1.Cl
Reduction (Rattus norvegicus [1]): 61%

Cl.NNc1nnc(-c2cccc(O)c2)s1
Reduction (Rattus norvegicus [1]): 16%

Cl.NNc1nnc(-c2ccccc2F)s1
Reduction (Rattus norvegicus [1]): 31%

Cl.NNc1nnc(-c2cccc(C(F)(F)F)c2)s1
Reduction (Rattus norvegicus [1]): 21%

Cc1cccc(C)c1-c1nnc(NN)s1.Cl
Reduction (Rattus norvegicus [1]): 54%

Cc1ccccc1-c1nnc(NN)s1.Cl
Increase in blood pressure (Rattus norvegicus [2]): 10 mmHg
Increase in blood pressure (Rattus norvegicus [3]): 50 mmHg
Increase in blood pressure (Rattus norvegicus [4]): 16 mmHg
Increase in blood pressure (Rattus norvegicus [5]): 16 mmHg
Increase in blood pressure (Rattus norvegicus [6]): 29 mmHg
Increase in blood pressure (Rattus norvegicus [7]): 32 mmHg
Increase in blood pressure (Rattus norvegicus [8]): 41 mmHg
Increase in blood pressure (Rattus norvegicus [9]): 12 mmHg
Increase in blood pressure (Rattus norvegicus [10]): 28 mmHg
Reduction (Rattus norvegicus [26]): 33%
Reduction (Rattus norvegicus [27]): 48%

COc1ccccc1-c1nnc(NN)s1.Cl
Reduction (Rattus norvegicus [1]): 46%
Reduction (Rattus norvegicus [12]): 39%

COc1cccc(OC)c1-c1nnc(NN)s1.Cl
Reduction (Rattus norvegicus [1]): 33%

CCCOc1ccccc1-c1nnc(NN)s1.Cl
Reduction (Rattus norvegicus [1]): 46%

Cl.NNc1nnc(-c2cccs2)s1
Reduction (Rattus norvegicus [1]): 35%

Cl.NNc1nnc(-c2cccc(Cl)c2)s1
Reduction (Rattus norvegicus [1]): 20%
